Test results from ChEMBL document CHEMBL4219118, “Cathepsin B inhibitors: Further exploration of the nitroxoline core” (Bioorg Med Chem Lett, 2018).

How the values were obtained:
Cathepsin B [1] = target: T1, Cathepsin B (Homo sapiens, UniProt P07858); experiment: Inhibition of recombinant human cathepsin B exopeptidase activity assessed as inhibitory constant for enzyme-substrate-inhibitor complex using Abz-Gly-Ile-Val-Arg-Ala-Lys(Dnp)-OH as substrate in presence of pH 5 acetate buffer by fluorescence assay
Cathepsin B [2] = target: T1, Cathepsin B; experiment: Inhibition of recombinant human cathepsin B endopeptidase activity assessed as inhibitory constant for enzyme-inhibitor complex using Z-Arg-Arg-AMC as substrate in presence of pH 4.5 acetate buffer by fluorescence assay
Summary of the method: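 Recombinant cathepsin B endopeptidase activity assayed with the small substrate Z-Arg-Arg-AMC at pH 4.5. Acidic conditions chosen to shift the enzyme toward the closed (exopeptidase) conformation. Ki reported.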

Cathepsin B [3] = target: T1, Cathepsin B; experiment: Inhibition of recombinant human cathepsin B endopeptidase activity assessed as inhibitory constant for enzyme-substrate-inhibitor complex using Z-Arg-Arg-AMC as substrate in presence of pH 6 phosphate buffer by fluorescence assay
Cathepsin B [4] = target: T1, Cathepsin B; experiment: Inhibition of recombinant human cathepsin B exopeptidase activity assessed as inhibitory constant for enzyme-inhibitor complex using Abz-Gly-Ile-Val-Arg-Ala-Lys(Dnp)-OH as substrate in presence of pH 5 acetate buffer by fluorescence assay

Measured: Ki

Cc1ccc(-c2ccc([N+](=O)[O-])c3cccnc23)cc1
Not Active: all assays above

N#Cc1ccc(-c2ccc([N+](=O)[O-])c3cccnc23)cc1
Not Active: all assays above

N#Cc1ccc(-c2ccc(-c3ccc([N+](=O)[O-])c4cccnc34)o2)cc1
Not Active: all assays above

CC(=O)c1ccc(-c2c(-c3ccc([N+](=O)[O-])c4cccnc34)oc3ccccc23)cc1
Not Active: all assays above

O=[N+]([O-])c1ccc(-c2ccco2)c2ncccc12
Not Active: all assays above

O=C(c1cc([N+](=O)[O-])ccc1O)N1CCCCC1
Not Active: all assays above

Cc1ccc2c([N+](=O)[O-])cc([N+](=O)[O-])c(O)c2n1
Not Active: all assays above

O=[N+]([O-])c1ccc(-c2c(-c3ccc([N+](=O)[O-])c4cccnc34)oc3ccccc23)cc1
Not Active: all assays above

O=C(NCC1CCN(Cc2nc3ccccc3s2)CC1)c1cc([N+](=O)[O-])c2cccnc2c1O
Not Active: all assays above

CC1CCN(C(=O)c2cc([N+](=O)[O-])ccc2O)CC1
Not Active: all assays above

O=C(NCC1CCN(C2Cc3ccccc3C2)CC1)c1cc([N+](=O)[O-])c2cccnc2c1O
Not Active: all assays above

O=[N+]([O-])c1ccc(-c2ccoc2)c2ncccc12
Not Active: all assays above

CN(CC#N)C(=O)c1cc([N+](=O)[O-])ccc1O
Not Active: all assays above

N#CCNCc1cc([N+](=O)[O-])ccc1O
Not Active: all assays above

O=[N+]([O-])c1ccc(-c2ccsc2)c2ncccc12
Not Active: all assays above

O=[N+]([O-])c1ccc(-c2occc2-c2ccc([N+](=O)[O-])c3cccnc23)cc1
Not Active: all assays above

O=[N+]([O-])c1ccc(-c2ccccc2)c2ncccc12
Not Active: all assays above

N#CC1(NCc2cc([N+](=O)[O-])ccc2O)CC1
Not Active: all assays above

CN(CC#N)Cc1cc([N+](=O)[O-])ccc1O
Not Active: all assays above

N#Cc1ccc([N+](=O)[O-])c2cccnc12
Not Active: all assays above

Cc1ccc(-c2ccc([N+](=O)[O-])c3cccnc23)s1
Not Active: all assays above

O=C(O)c1ccc([N+](=O)[O-])c2cccnc12
Not Active: all assays above

O=[N+]([O-])c1ccc(-c2cc3ccccc3o2)c2ncccc12
Not Active: all assays above

O=[N+]([O-])c1ccc(Br)c2ncccc12
Not Active: all assays above

O=C(O)c1ccc2c([N+](=O)[O-])cc([N+](=O)[O-])c(O)c2n1
Not Active: all assays above

O=[N+]([O-])c1ccc(-c2cc3ccccc3s2)c2ncccc12
Not Active: all assays above

Cc1ccc([N+](=O)[O-])c2cccnc12
Not Active: all assays above

CC1CCN(Cc2cc([N+](=O)[O-])ccc2O)CC1
Not Active: all assays above

O=[N+]([O-])c1ccc(-c2ccc[nH]2)c2ncccc12
Not Active: all assays above

NC(=O)c1ccc([N+](=O)[O-])c2cccnc12
Not Active: all assays above
